# Assay results taken from ChEMBL document CHEMBL1128262, “New steroidal antiinflammatory antedrugs: steroidal [16 alpha,17 alpha-d]-3'-carbethoxyisoxazolines” (1995).
# Legend:
# Rattus norvegicus [1] = experiment: The %inhibition of compound for croton oil -induced ear edema was measured in rats at 0.01 mg/ear; type: functional
# In short: (§1)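 Male Sprague-Dawley rats; initial ear thickness measured with spring-loaded micrometer. Single topical dose of steroid in 25 µL acetone/DMSO applied to ear surfaces, then 5% croton oil 30 min later. Ear thickness remeasured 5 h later at peak inflammation. % inhibition computed against vehicle-treated controls; five animals per group.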
# Rattus norvegicus [2] = experiment: The %inhibition of compound for croton oil -induced ear edema was measured in rats at 0.1 mg/ear; type: functional; in short: as §1
# Rattus norvegicus [3] = experiment: The %inhibition of compound for croton oil -induced ear edema was measured in rats at 0.03 mg/ear; type: functional; in short: as §1
# Rattus norvegicus [4] = experiment: The body weight change of rats after administration of the compound; type: functional
# In short: (§2)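 Male Sprague-Dawley rats given 5-day once-daily topical steroid to right ears in acetone/DMSO, with croton oil to both ears. Afterward, body weight change, thymus weight change and plasma corticosterone (ng/mL) were recorded against controls. Five or six samples per group, mean ± SEM; ANOVA with Bonferroni post hoc test.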
# Rattus norvegicus [5] = experiment: The antiinflammatory activity was evaluated as %inhibition of croton oil induced ear edema in the left ear of rat At the dose of 135(nmol/ear); type: functional
# In short: (§3)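 Male Sprague-Dawley rats. Right ears dosed topically (acetone/DMSO vehicle, 25 µL) once daily for 5 days, with 5% croton oil applied 30 min after each dose. Left ears received vehicle plus croton oil to reflect systemic effect. Micrometer ear thickness read 5 h after croton oil. % inhibition computed against controls; ANOVA with Bonferroni test.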
# Rattus norvegicus [6] = experiment: The antiinflammatory activity was evaluated as %inhibition of croton oil induced ear edema in the right ear of rat At the dose of 135(nmol/ear); type: functional; in short: as §3
# Rattus norvegicus [7] = experiment: The plasma corticosterone (ng/ml) concentration was measured in rats after compound administration; type: functional, organism-based; in short: as §2
# Rattus norvegicus [8] = experiment: The thymus weight change of rats after administration of the compound; type: functional; in short: as §2
# Rattus norvegicus [9] = experiment: The antiinflammatory activity was evaluated as %inhibition of croton oil induced ear edema in the right ear of rat; type: functional; in short: as §3
# Rattus norvegicus [10] = experiment: The antiinflammatory activity was evaluated as %inhibition of croton oil induced ear edema in the left ear of rat; type: functional; in short: as §3
# Rattus norvegicus [11] = experiment: The antiinflammatory activity was evaluated as %inhibition of croton oil induced ear edema in the left ear of rat at the dose of 101(nmol/ear); type: functional; in short: as §3
# Rattus norvegicus [12] = experiment: The antiinflammatory activity was evaluated as %inhibition of croton oil induced ear edema in the right ear of rat at the dose of 101(nmol/ear); type: functional; in short: as §3
structure (smiles),measurement,setting,value
CCOC(=O)C1=NO[C@]2(C(=O)CO)[C@H]1CC1C3CCC4=CC(=O)C=C[C@]4(C)[C@H]3[C@@H](O)C[C@@]12C (stereo partly specified),Inhibition,Rattus norvegicus [1],31.3%
same,Inhibition,Rattus norvegicus [2],44%
same,Inhibition,Rattus norvegicus [3],44%
CCOC(=O)C1=NO[C@]2(C(=O)CO)[C@H]1CC1C3CCC4=CC(=O)C=C[C@]4(C)[C@@]3(F)[C@@H](O)C[C@@]12C (stereo partly specified),Body weight change,Rattus norvegicus [4],36 g
same,Inhibition,Rattus norvegicus [5],24.4%
same,Inhibition,Rattus norvegicus [6],56.9%
same,Plasma corticosterone,Rattus norvegicus [7],48.6 ng/mL
same,Thymus weight,Rattus norvegicus [8],562 mg
C[C@]12C=CC(=O)C=C1CC[C@@H]1[C@@H]2[C@@H](O)C[C@@]2(C)[C@H]1CC[C@]2(O)C(=O)CO [PREDNISOLONE],Body weight change,Rattus norvegicus [4],22.8 g
same,Inhibition,Rattus norvegicus [9],66.7%
same,Plasma corticosterone,Rattus norvegicus [7],31.8 ng/mL
same,Thymus weight,Rattus norvegicus [8],369 mg
same,Inhibition,Rattus norvegicus [10],49.6%
CCOC(=O)C1=NO[C@]2(C(=O)COC(C)=O)[C@H]1CC1C3CCC4=CC(=O)C=C[C@]4(C)[C@H]3[C@@H](O)C[C@@]12C (stereo partly specified),Inhibition,Rattus norvegicus [1],14.9%
same,Inhibition,Rattus norvegicus [2],35.7%
same,Inhibition,Rattus norvegicus [3],21.4%
CCOC(=O)C1=NO[C@]2(C(=O)COC(C)=O)[C@H]1CC1C3CCC4=CC(=O)C=C[C@]4(C)[C@@]3(F)[C@@H](O)C[C@@]12C (stereo partly specified),Body weight change,Rattus norvegicus [4],38 g
same,Inhibition,Rattus norvegicus [11],8.9%
same,Inhibition,Rattus norvegicus [12],51.2%
same,Plasma corticosterone,Rattus norvegicus [7],134 ng/mL
same,Thymus weight,Rattus norvegicus [8],625 mg
